The target of assay [1] is T1, Tyrosine-protein phosphatase non-receptor type 1 (Mus musculus) (UniProt P35821).
T1 sequence (whole entry): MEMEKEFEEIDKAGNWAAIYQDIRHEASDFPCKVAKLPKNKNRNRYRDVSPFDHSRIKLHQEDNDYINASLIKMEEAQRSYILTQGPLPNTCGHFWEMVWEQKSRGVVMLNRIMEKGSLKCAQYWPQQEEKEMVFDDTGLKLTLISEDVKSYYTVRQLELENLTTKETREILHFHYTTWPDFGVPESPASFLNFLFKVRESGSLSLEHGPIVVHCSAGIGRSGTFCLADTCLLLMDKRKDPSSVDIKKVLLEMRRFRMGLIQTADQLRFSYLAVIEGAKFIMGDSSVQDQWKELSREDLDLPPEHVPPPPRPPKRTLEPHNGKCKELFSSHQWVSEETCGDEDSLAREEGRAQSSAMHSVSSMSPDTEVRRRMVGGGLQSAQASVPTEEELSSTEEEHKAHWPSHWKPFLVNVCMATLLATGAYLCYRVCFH
The assay is described as follows: Ability to decrease plasma insulin levels in mouse at a dose 100 mg/kg/day. The assay is classed as functional, organism-based. Summed up: (§1)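 Diabetic db/db or ob/ob mice dosed orally once daily for 4 days. Plasma glucose and insulin reported as percent change from a vehicle-treated group. 4-6 mice per group. Significance set at p < 0.05 or p < 0.01 versus vehicle; NS means generally less than -15% change.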

Assay [2] has as its system Mus musculus. The assay is described as follows: Evaluated in vivo for their ability to decrease plasma glucose levels in diabetic C57BL/KsJ db/db mouse at a dose 100 mg/kg/day; NS is non significant, generally less than - 15% change. It is filed as functional, organism-based. Put shortly: as §1
Assay [3] deals with T2, Tyrosine-protein phosphatase non-receptor type 1 (Rattus norvegicus, UniProt P20417).
T2 sequence (P20417 whole entry): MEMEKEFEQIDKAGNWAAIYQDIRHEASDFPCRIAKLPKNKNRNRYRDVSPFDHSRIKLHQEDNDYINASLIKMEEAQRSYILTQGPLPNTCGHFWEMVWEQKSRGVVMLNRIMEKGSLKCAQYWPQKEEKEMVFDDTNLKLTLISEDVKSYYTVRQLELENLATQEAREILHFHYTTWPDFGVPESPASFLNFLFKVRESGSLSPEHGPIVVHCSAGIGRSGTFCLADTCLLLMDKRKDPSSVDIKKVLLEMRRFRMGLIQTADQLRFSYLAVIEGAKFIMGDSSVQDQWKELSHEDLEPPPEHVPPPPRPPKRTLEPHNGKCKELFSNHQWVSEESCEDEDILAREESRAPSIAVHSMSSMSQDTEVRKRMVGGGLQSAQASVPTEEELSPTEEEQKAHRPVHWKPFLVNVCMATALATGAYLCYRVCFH
The assay is described as follows: Inhibition of PTPase activity using recombinant r-PTP1B and IR-triphosphopeptide as substrate; ND is no data. Put shortly:
(§2)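 Rat recombinant PTP1B in 33 mM TRIS-HCl, 2 mM EDTA, 50 mM β-mercaptoethanol, pH 7.4 (about 1000-2000 nmol/min/mg). Preincubated 10 min at 37 °C with or without compound in HEPES buffer pH 7.4. Released phosphate read by malachite green-ammonium molybdate at 650 nm against a phosphate standard. Quadruplicates. IC50 by four-parameter logistic fit.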

The target in assay [4] is T1, Tyrosine-protein phosphatase non-receptor type 1 (Mus musculus). The experiment in a line: In vivo ability to decrease plasma glucose levels in diabetic C57BL/KsJ ob/ob mouse at a dose 100 mg/kg/day. It is filed as functional, organism-based. Summed up:
as §1

For assay [5], the target named is T3, Tyrosine-protein phosphatase non-receptor type 1 (Rattus norvegicus) (UniProt P20417).
T3 sequence (whole entry): T2 sequence (P20417 whole entry)
The experiment in a line: Inhibition of PTPase (PTP1B) activity in rat hepatic membrane at 50 uM concentration, using pNPP as the substrate. It is filed as cell membranes. Particulars: Liver. Summed up:
(§3)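 Liver membranes from male Sprague-Dawley rats (100-150 g), about 30 µg protein per well. Preincubated 10 min at 37 °C with compound in 1.25% DMSO in 50 mM HEPES pH 7.4. Then 6.33 mM pNPP for 30 min at 37 °C, stopped with NaOH. p-Nitrophenol read at 410 nm. Run in triplicate. Reported as percent of untreated control.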

The test system of assay [6] is Mus musculus. The assay is described as follows: Evaluated for their ability to decrease plasma insulin levels in mouse at a dose 50 mg/kg/day. **p indicates <0.01. It is filed as functional. Put shortly:
as §1

The test system of assay [7] is Mus musculus. The experiment in a line: Evaluated in vivo for their ability to decrease plasma glucose levels in diabetic C57BL/KsJ db/db mouse at a dose 100 mg/kg/day. *p indicates <0.05. It is filed as functional. Put shortly: (§4)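 Mice dosed orally once daily for 4 days; plasma glucose and insulin measured and expressed as percent change versus a vehicle-treated group (mean ± SE, 4-6 mice/group). NS is generally less than -15% change. Significance is versus vehicle-treated mice.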

Assay [8] deals with Mus musculus. The assay is described as follows: Evaluated in vivo for their ability to decrease plasma glucose levels in diabetic C57BL/KsJ ob/ob mouse at a dose 50 mg/kg/day. It is filed as functional, organism-based. Summed up: as §1
For assay [9], the target named is T3, Tyrosine-protein phosphatase non-receptor type 1 (Rattus norvegicus). The experiment in a line: Inhibition of Protein-tyrosine phosphatase 1B activity in rat hepatic membrane at a concentration of 50 uM using pNPP as the substrate. The assay is classed as cell membranes. The settings on record: Liver. Summed up:
as §3

The target of assay [10] is T2, Tyrosine-protein phosphatase non-receptor type 1. The assay is described as follows: Inhibition of PTPase activity using recombinant r-PTP1B as the enzyme and IR-triphosphopeptide as substrate. Put shortly: as §2
Assay [11] has the same target. The assay is described as follows: Inhibition of PTPase activity using recombinant Protein-tyrosine phosphatase 1B as the enzyme and IR-triphosphopeptide as substrate.
For assay [12], the system named is Mus musculus. The assay is described as follows: Evaluated for their ability to decrease plasma insulin levels in mouse at a dose 70 mg/kg/day; NS is not significant. The assay is classed as functional, organism-based. Summed up:
as §1

Assay [13] has as its target T3, Tyrosine-protein phosphatase non-receptor type 1 (Rattus norvegicus). The experiment in a line: Inhibition of PTPase activity using recombinant Protein-tyrosine phosphatase 1B as the enzyme and IR-triphosphopeptide as substrate at 50 uM. Put shortly: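 Recombinant rat PTP1B (human 321-aa form assayed the same way), activity about 1000-2000 nmol/min/mg, preincubated with compound for 10 min at 37 °C in HEPES pH 7.4. The reaction is started with 50 µM triphosphorylated insulin receptor 1142-1153 dodecapeptide and run 30 min at 37 °C. Released phosphate read by malachite green-molybdate at 650 nm, in quadruplicate. Result is percent inhibition versus control.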

Assay [14] deals with Mus musculus. The assay is described as follows: Evaluated in vivo for their ability to decrease plasma glucose levels in diabetic C57BL/KsJ db/db mouse at a dose 100 mg/kg/day; NS is not significant. It is filed as functional, organism-based. Put shortly: as §1
Assay [15] deals with Mus musculus. The assay is described as follows: Evaluated in vivo for their ability to decrease plasma glucose levels in diabetic C57BL/KsJ ob/ob mouse at a dose 70 mg/kg/day; NS is not significant. It is filed as functional, organism-based. Summed up: as §1
Assay [16] relates to Mus musculus. The experiment in a line: Evaluated in vivo for their ability to decrease plasma glucose levels in diabetic C57BL/KsJ db/db mouse at a dose 100 mg/kg/day; NS=not significant. The assay is classed as functional, organism-based. Put shortly: as §1
Assay [17] has as its system Mus musculus. The assay is described as follows: Evaluated in vivo for their ability to decrease plasma glucose levels in diabetic C57BL/KsJ ob/ob mouse at a dose 100 mg/kg/day. It is filed as functional. Summed up:
as §4

The subject of assay [18] is Mus musculus. The experiment in a line: Evaluated for their ability to decrease plasma insulin levels in mouse at a dose 100 mg/kg/day. The assay is classed as functional. Put shortly:
as §4

The source made the active and inactive calls. The calls are words filed in the database; no cut-off is given here.

The IC50 is the concentration needed to halve the response being measured. In general, inhibition refers to how much of the control response was suppressed. As for `C/C(=C\CC1OC(=O)NC1=O)c1cccc(OCCc2nc(-c3ccccc3)oc2C)c1` (stereo not drawn), the Decrease result in assay [1] and in assay [4] was “Not significant” each time. Moreover, the Decrease result with Mus musculus [2] is “inactive”. In addition, the IC50 result in [3] is reported as “Not significant”. In addition, in assay [5], the inhibition was 36%.

Consider `Cc1oc(-c2ccc(C(F)(F)F)cc2)nc1COc1cccc(/C=C/C(C)n2oc(=O)[nH]c2=O)c1` (stereo not drawn), for which the figures for the Decrease in the assay with Mus musculus [6] and in the assay on Mus musculus [7] were 83% and 41%, respectively. For the same compound, the inhibition in assay [5] is 49%. Also, the Decrease result in the assay on Mus musculus [8] is “inactive”.

With `CCCC/C(=C\Cn1oc(=O)[nH]c1=O)c1cccc(OCc2cc(Cl)cc(Cl)c2)c1`, the inhibition in assay [9] is 61%; in [5], 57%. Moreover, the IC50 came to 800 nM in [10] and 1800 nM in [11].

Turning to `C/C(=C\C=C\Cn1oc(=O)[nH]c1=O)c1cccc(OCc2nc(-c3ccccc3)oc2C)c1`, the inhibition in [9] is 57%; in assay [13], 1.4%. Besides, the Decrease entry with Mus musculus [12], in the assay with Mus musculus [14] and in the assay on Mus musculus [15] was “inactive” throughout.

Consider `C/C(=C\CC1SC(=O)NC1=O)c1cccc(OCc2nc(-c3ccccc3)oc2C)c1` (stereo not drawn), for which the Decrease entry with Mus musculus [16] was “inactive”. Moreover, in assay [5], the inhibition was 5%.

On to `C/C(=C\Cn1oc(=O)[nH]c1=O)c1cccc(OCc2nc(-c3ccc(C(F)(F)F)cc3)oc2-c2ccccc2)c1`, for which the Decrease in the assay with Mus musculus [17] is recorded as 25%; in the assay on Mus musculus [18], 30%. For the same compound, the IC50 in [10] came to 300 nM.

The values are drawn from ChEMBL document CHEMBL1132971, “New azolidinediones as inhibitors of protein tyrosine phosphatase 1B with antihyperglycemic properties” (J Med Chem, 2000).
